Columns and labels:
[1] = Acute toxicity in po dosed Kun Ming mouse assessed as mortality after 24 hrs; type: organism-based; settings: in vivo
Method in brief: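 Mice, 10 per group, given a single oral dose (10 mL/kg) of 0.5% methylcellulose vehicle or test compound at 200, 500, 1000, 1500 or 2000 mg/kg. Survivors were counted 24 h after dosing and percent mortality per group was calculated. LD50 was derived by statistical analysis.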

Rattus norvegicus [2] = test: Effect on thermal hypersensitivity in sham-operated Sprague-Dawley rat at 20 to 80 mg/kg, po administered as bid on days 15th to 18th; type: ADME, organism-based; settings: in vivo
Method in brief: (§1)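 CCI or sham SD rats, 10 per group, dosed orally in 0.5% methylcellulose (10 mL/kg) twice daily on days 15–18. Tested after the first dose on day 15 and the last dose on day 18. Plantar test: after 30 min acclimation on a glass floor, radiant heat was applied under the hind paw and withdrawal latency recorded. 30 s cutoff; mean of four samplings.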

[3] = molecular target: Histamine H3 receptor (Rattus norvegicus) (UniProt Q9QYN8); test: Displacement of [3H]-N-alpha-methylhistamine from H3 receptor in rat cerebral cortex at 1 uM after 30 mins by liquid scintillation counting analysis; type: tissue-based
Rattus norvegicus [4] = test: Antiallodynic activity in po dosed Sprague-Dawley rat chronic constriction injury-induced neuropathic pain model assessed as inhibition of thermal hypersensitivity administered as bid on day 15th and 18th post surgery by plantar test; type: functional; method in brief: as §1
[5] = molecular target: 5-hydroxytryptamine receptor 2A (Rattus norvegicus) (UniProt P14842); test: Displacement of [3H]-ketanserin from 5HT2A receptor in rat cerebral cortex at 1 uM after 15 mins by liquid scintillation counting analysis; type: tissue-based
[6] = Half life in Sprague-Dawley rat at 80 mg/kg, po administered through gavage by LC-MS/MS analysis; type: ADME, organism-based; settings: in vivo
Method in brief: (§2)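 SD rats, n = 3/group. Dosing was either 5 mg/kg iv via tail vein in saline or 80 mg/kg by oral gavage as a suspension in 0.5% methylcellulose. Serial tail-vein blood was drawn into heparinized tubes at 0.5, 1, 2, 3, 4, 5, 6, 8 and 24 h. Plasma was separated, proteins precipitated with acetonitrile, and samples analysed by LC/MS.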

[7] = Cmax in Sprague-Dawley rat at 80 mg/kg, po administered through gavage by LC-MS/MS analysis; type: ADME, organism-based; design: dose 80 mg/kg, route oral; settings: in vivo; method in brief: as §2
[8] = Oral bioavailability in Sprague-Dawley rat at 80 mg/kg administered through gavage by LC-MS/MS analysis; type: ADME, organism-based; settings: in vivo; method in brief: as §2
Mus musculus [9] = test: Antiallodynic activity in ig dosed Kun Ming mouse assessed as inhibition of formalin-induced pain in delayed pain response phase administered 15 mins prior to formalin challenge measured after 15 to 45 mins post formalin dosing; type: functional
Method in brief: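 Mice received 20 μL of 2.5% formalin (0.92% formaldehyde) in the dorsal right hind paw. Time spent licking or biting the paw was scored at 0–5 min (phase I) and 15–45 min (phase II), with a mirror behind the glass cylinder. Vehicle was 30% PEG 400 at 10 mL/kg, given 15 min before formalin. n = 10–12 per group. % antinociception = (LT_V − LT_D)/LT_V × 100.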

[10] = molecular target: Mu-type opioid receptor (Homo sapiens) (UniProt P35372); test: Displacement of [3H]-diprenorphine from human mu-opiod receptor expressed in CHO cells at 1 uM after 150 mins by liquid scintillation counting analysis; type: cell-based
Rattus norvegicus [11] = test: Antiallodynic activity in po dosed Sprague-Dawley rat chronic constriction injury-induced neuropathic pain model assessed as inhibition of thermal hypersensitivity administered as single dose on day 15th post surgery by plantar test; type: functional; method in brief: as §1
Mus musculus [12] = type: toxicity, organism-based, Kun Ming; settings: in vivo, po, 80 mg/kg
[13] = AUC (0 to last) in Sprague-Dawley rat at 5 mg/kg, iv by LC-MS/MS analysis; type: ADME, organism-based; design: dose 5 mg/kg, route intravenous, time 0 - last; settings: in vivo
Method in brief: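 Rats (n = 3/group) dosed via lateral tail vein, 5 mg/kg in 100% saline. Serial tail-vein blood into heparinized tubes at 30 min and 1, 2, 3, 4, 5, 6, 8 and 24 h. Plasma separated by centrifugation, proteins precipitated with acetonitrile, analysed by LC/MS.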

Rattus norvegicus [14] = test: Antiallodynic activity in po dosed Sprague-Dawley rat chronic constriction injury-induced neuropathic pain model assessed as inhibition of mechanical allodynia administered as single dose on day 15th post surgery by Von frey test; type: functional
Method in brief: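 Sciatic nerve CCI in SD rats (Bennett–Xie) under 5% chloral hydrate: four loose 4-0 silk ligatures on the right sciatic nerve, about 1 cm proximal to the trifurcation. Oral dosing in 0.5% methylcellulose (10 mL/kg), twice daily on days 15–18. Testing followed the first dose on day 15 and the last dose on day 18. Mechanical withdrawal threshold by von Frey up–down method, four samplings averaged. 10 rats/group.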

[15] = Tmax in Sprague-Dawley rat at 80 mg/kg, po administered through gavage by LC-MS/MS analysis; type: ADME, organism-based; settings: in vivo; method in brief: as §2
[16] = molecular target: Sodium channel protein type 9 subunit alpha (Homo sapiens) (UniProt Q15858); test: Inhibition of human Nav 1.7 expressed in HEK293 cells at 1 uM by electrophysiological assay; type: cell-based
Chain of Sodium channel protein type 9 subunit alpha (Homo sapiens) (Q15858 whole entry, looked up): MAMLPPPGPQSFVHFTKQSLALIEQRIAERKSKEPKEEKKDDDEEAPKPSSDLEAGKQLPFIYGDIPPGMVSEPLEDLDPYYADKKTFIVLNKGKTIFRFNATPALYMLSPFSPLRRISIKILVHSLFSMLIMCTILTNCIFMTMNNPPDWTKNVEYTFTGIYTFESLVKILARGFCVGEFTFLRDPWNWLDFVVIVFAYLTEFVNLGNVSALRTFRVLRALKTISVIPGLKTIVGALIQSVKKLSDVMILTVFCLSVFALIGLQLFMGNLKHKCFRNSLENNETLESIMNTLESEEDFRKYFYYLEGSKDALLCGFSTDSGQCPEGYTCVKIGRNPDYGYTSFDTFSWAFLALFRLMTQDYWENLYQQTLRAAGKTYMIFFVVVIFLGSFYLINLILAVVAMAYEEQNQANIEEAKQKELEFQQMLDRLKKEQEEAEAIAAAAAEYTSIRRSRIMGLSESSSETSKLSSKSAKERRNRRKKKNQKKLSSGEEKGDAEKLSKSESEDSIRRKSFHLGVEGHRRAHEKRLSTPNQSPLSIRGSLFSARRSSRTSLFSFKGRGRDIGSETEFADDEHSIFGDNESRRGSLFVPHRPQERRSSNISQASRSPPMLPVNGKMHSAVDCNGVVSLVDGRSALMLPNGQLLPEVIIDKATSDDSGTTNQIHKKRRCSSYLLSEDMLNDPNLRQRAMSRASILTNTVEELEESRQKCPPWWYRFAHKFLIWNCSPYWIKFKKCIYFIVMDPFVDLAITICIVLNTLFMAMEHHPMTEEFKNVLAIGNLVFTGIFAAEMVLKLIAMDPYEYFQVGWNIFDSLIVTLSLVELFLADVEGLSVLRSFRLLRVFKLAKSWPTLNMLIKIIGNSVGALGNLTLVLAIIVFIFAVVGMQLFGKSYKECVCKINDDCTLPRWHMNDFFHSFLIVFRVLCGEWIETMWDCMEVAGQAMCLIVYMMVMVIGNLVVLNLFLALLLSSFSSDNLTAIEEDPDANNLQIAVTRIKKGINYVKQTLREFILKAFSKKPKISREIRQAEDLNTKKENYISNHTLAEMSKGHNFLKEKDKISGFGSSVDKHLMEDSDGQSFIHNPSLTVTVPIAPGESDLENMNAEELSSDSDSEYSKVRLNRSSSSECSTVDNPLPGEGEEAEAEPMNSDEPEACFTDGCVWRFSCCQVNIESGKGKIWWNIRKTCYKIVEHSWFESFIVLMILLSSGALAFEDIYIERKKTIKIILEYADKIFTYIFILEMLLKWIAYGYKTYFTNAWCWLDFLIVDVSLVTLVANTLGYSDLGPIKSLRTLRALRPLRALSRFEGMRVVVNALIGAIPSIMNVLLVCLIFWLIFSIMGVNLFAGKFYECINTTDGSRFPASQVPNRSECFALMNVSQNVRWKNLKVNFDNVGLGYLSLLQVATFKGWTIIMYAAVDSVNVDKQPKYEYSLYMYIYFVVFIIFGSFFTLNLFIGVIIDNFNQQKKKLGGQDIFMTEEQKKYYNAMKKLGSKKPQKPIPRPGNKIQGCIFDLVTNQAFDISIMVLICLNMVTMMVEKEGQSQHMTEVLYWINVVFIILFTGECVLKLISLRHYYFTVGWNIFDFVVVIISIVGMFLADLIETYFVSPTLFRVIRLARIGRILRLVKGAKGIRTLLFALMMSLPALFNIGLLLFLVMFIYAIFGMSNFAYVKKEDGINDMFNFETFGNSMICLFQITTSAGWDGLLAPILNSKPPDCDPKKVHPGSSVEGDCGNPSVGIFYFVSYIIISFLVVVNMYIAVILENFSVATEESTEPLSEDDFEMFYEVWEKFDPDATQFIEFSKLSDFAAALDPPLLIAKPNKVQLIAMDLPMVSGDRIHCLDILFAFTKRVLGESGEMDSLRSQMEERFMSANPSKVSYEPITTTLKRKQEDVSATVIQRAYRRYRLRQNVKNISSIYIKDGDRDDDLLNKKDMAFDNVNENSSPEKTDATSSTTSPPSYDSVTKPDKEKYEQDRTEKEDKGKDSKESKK

Chain of 5-hydroxytryptamine receptor 2A (Rattus norvegicus) (P14842 whole entry): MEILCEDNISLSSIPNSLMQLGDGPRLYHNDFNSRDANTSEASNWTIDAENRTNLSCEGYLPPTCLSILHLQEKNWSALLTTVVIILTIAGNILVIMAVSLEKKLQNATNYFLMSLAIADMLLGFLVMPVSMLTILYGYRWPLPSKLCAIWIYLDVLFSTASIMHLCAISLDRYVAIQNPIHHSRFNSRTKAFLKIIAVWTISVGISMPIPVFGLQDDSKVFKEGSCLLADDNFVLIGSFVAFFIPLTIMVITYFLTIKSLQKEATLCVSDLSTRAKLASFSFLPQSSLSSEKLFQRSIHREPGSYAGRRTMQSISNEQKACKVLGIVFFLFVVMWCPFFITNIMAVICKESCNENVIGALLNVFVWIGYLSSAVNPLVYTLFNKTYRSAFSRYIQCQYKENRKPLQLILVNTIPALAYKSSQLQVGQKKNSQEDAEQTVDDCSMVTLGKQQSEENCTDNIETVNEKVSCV
Chain of Mu-type opioid receptor (Homo sapiens) (P35372 whole entry): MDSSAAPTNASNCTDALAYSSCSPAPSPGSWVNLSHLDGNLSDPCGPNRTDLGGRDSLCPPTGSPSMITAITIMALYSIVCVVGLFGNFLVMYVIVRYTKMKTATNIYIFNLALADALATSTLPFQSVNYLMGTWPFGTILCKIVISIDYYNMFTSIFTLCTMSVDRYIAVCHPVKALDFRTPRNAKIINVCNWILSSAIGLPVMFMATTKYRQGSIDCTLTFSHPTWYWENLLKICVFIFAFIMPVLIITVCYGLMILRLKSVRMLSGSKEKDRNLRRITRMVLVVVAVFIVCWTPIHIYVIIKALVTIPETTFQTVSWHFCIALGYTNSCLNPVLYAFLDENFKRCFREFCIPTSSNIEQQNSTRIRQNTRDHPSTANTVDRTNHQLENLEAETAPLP
Chain of Histamine H3 receptor (Rattus norvegicus) (Q9QYN8 whole entry): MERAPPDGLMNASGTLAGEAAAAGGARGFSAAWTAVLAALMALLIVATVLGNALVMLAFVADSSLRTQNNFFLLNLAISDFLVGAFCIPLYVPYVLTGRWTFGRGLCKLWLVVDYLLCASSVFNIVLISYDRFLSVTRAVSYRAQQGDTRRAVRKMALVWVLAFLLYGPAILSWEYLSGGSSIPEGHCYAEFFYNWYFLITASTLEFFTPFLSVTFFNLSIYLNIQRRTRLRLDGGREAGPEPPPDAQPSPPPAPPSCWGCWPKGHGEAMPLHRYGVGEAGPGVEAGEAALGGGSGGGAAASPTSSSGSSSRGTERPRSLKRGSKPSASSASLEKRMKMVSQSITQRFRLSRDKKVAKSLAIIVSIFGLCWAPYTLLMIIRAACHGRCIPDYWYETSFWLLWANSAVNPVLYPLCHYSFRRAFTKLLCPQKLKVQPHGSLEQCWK

Structure (SMILES): O=c1ccc(OCCCN2CCCCC2)nn1-c1ccc(Cl)c(Cl)c1
- LD50 at 24 h [1]: > 2000 mg/kg
- Activity (Rattus norvegicus [2]): Non-toxic
- inhibition [3]: < 50%
- ED50 (Rattus norvegicus [4]): 16.9 mg/kg
- inhibition [5]: < 50%
- half-life [6]: 2.88 h
- Cmax [7]: 2920 ng/mL
- bioavailability [8]: 87.5%
- Activity (Mus musculus [9]): Dose-dependent effect
- ED50 (Mus musculus [9]; po): 49 mg/kg
- inhibition [10]: < 50%
- ED50 (Rattus norvegicus [11]): 18.6 mg/kg
- Activity (Mus musculus [12]): 18282.4 mm
- AUC(0-t) [13]: 931 ng·h/mL
- ED50 (Rattus norvegicus [14]): 51.9 mg/kg
- Tmax [15]: 0.33 h
- inhibition [16]: < 50%

Source: ChEMBL document CHEMBL3804799, “Synthesis and Biological Evaluation of Novel σ1 Receptor Ligands for Treating Neuropathic Pain: 6-Hydroxypyridazinones” (J Med Chem, 2016)
